From PubChem
Rows were chosen to be rich in hits. Some 5.9% of all compounds tested hit in one or more screens of this group.
Pf Dd2 growth: P. falciparum Dd2 growth inhibition; SYBR Green, 72 h; active compounds read low; AID 1159554; activity change, % at 10 µM; 2.3% of 94,000 active; in the data active means activity change below about -80%; inconclusive means no clear call, values can overlap the other calls
IDH1 mut inh: blocks human IDH1 R132H reductase activity | inhibition, % at 10 µM | O75874 | 0.18% of 70,000 active | AID 624101 | diaphorase/resazurin fluorescence, 60 min; in the data active means inhibition above about 34%; inconclusive means no clear call, values can overlap the other calls; inactive means below about 11%;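 further: 0% = DMSO and 100% = no enzyme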
Target sequence (O75874 whole entry R132H): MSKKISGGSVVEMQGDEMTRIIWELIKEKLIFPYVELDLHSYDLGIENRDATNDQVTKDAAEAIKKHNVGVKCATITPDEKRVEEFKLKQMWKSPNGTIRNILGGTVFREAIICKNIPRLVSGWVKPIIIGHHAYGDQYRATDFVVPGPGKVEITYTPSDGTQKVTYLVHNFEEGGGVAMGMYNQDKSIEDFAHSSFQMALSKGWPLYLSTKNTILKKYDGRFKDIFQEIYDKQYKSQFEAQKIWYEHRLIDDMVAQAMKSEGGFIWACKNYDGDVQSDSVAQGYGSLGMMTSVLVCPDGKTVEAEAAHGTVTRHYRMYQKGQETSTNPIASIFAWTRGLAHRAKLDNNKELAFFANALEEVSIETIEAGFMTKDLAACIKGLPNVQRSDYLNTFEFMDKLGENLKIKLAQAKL
T cruzi growth-1: T. cruzi proliferation inhibition; T. cruzi beta-gal in NIH3T3, GalScreen luminescence, 90 h; inhibition, % at 8.34 µM; 5.9% of 77,000 active; AID 624255;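 active means mean inhibition above about 93%, with at least 55% of replicates each passing it, limit read from the data, passing the limit was not always enough; inconclusive means only one of those two conditions holds; inactive means neither condition holds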
KDM4C inh: blocks human GASC-1 (KDM4C) demethylase activity; GST-KDM4C 2-372, H3K9me3 peptide, LANCE TR-FRET; inhibition, % at 12.5 µM; 0.15% of 96,000 active; Q9H3R0;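 active means mean replicate inhibition above about 25%, with at least 55% of replicates also reaching it, limit read from the data, passing the limit was not always enough; inconclusive means only one of those two conditions met; inactive means neither condition met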
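Assay system: GST-GASC-1 enzyme fragment 2-372 | Amount: 10 nM enzyme | Medium: HEPES buffer, pH 7.5, plus ascorbate | Reagent: H3K9me3 peptide substrate, Fe(II), 2-oxoglutarate | Doses: Single-point compound screen | Incubation: 30 min demethylation and 1 h detection at room temperature | Measured by: LANCE TR-FRET, excitation 340 nm, emissions 618 and 671 nm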
T cruzi growth-2: Trypanosoma cruzi proliferation inhibition | 72% of 5,600 active | shares compounds with T cruzi growth-1 | inhibition, % at 8.35 µM | T. cruzi beta-gal in NIH3T3, GalScreen luminescence, 90 h;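 active means mean replicate inhibition above about 95% and at least 55% of replicates individually reaching it, limit read from the data; inconclusive means only one of the two criteria is met; inactive means neither criterion is met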
T cruzi growth-3: inhibitors of T. cruzi proliferation. 21% of 5,600 active. T. cruzi beta-gal in NIH3T3, GalScreen luminescence, 90 h. inhibition, % at 2.09 µM. shares compounds with T cruzi growth-1;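 active means mean inhibition above about 95%, with at least 55% of replicates also reaching it, limit read from the data; inconclusive means meets just one of the two conditions; inactive means meets neither condition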;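 further: plate controls were neutral control median for no effect and positive control median for full effect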
NIH3T3 tox: cytotoxicity in mouse NIH/3T3 fibroblasts; shares compounds with T cruzi growth-1; NIH/3T3 viability, CellTiter-Glo ATP luminescence, 90 h; cytotoxicity (signal decrease), % at 8.35 µM; 14% of 5,600 active;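 active means mean signal decrease across replicates above about 35% based on untreated-well scatter, with enough replicates individually passing, limit read from the data; inconclusive means no rule stated though some were filed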;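 further: 0% = median of neutral control wells and 100% = median of positive control wells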
3T3 cytotox 2: NIH/3T3 (mouse) viability loss | shares compounds with T cruzi growth-1 | NIH/3T3 viability, CellTiter-Glo ATP luminescence, 90 h | inhibition, % at 24.9 µM | 56% of 5,600 active | AID 651744;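 active means mean loss of cell viability signal at or above a set limit, and enough replicates individually reaching it; inconclusive means meets only the mean limit or only the replicate share; inactive means meets neither condition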;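 further: 0% = median of neutral control wells and 100% = median of positive control wells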
* = called active by the depositor; ! = a repeat was not active.

Results for O=C(O)CN(c1cc(Cl)cc(Cl)c1)S(=O)(=O)c1ccccc1 ?
IDH1 mut inh: 0

What do the screens show for `CC(=O)N1CCCCN2[C@H](CO)[C@@H](c3ccc(-c4cccc(C)c4)cc3)[C@H]2C1`?
Pf Dd2 growth: 25; T cruzi growth-1: -7; KDM4C inh: -3

What do the screens show for `C[C@H](CO)N1C[C@H](C)[C@H](CN(C)Cc2ccc(Cl)c(Cl)c2)Oc2ccc(NS(=O)(=O)c3ccc(F)cc3)cc2C1=O`?
Pf Dd2 growth: 17; IDH1 mut inh: 5; T cruzi growth-1: 27; KDM4C inh: 0

What do the screens show for `COCC#Cc1ccc([C@H]2[C@@H](CO)N3CCCCN(C(=O)Nc4cc(F)ccc4F)C[C@H]23)cc1`?
Pf Dd2 growth: -52; T cruzi growth-1: 101*; KDM4C inh: 1; T cruzi growth-2: 104*; T cruzi growth-3: 62; NIH3T3 tox: -1; 3T3 cytotox 2: 89*

What do the screens show for `C[C@@H]1CCCCO[C@H](CN(C)Cc2ccc(C(F)(F)F)cc2)[C@H](C)CN([C@H](C)CO)C(=O)c2cc(NC(=O)c3ccncc3)ccc2O1`?
Pf Dd2 growth: -30; T cruzi growth-1: 109*; KDM4C inh: -1; T cruzi growth-2: 106*; T cruzi growth-3: 50; NIH3T3 tox: 19; 3T3 cytotox 2: 73*

How did CCN(C[C@@H]1N[C@@H](CO)[C@H]1c1ccc(-c2ccc(F)cc2)cc1)C(=O)CN(C)C do in these assays?
Pf Dd2 growth: -81*; T cruzi growth-1: 109*; KDM4C inh: 0; T cruzi growth-2: 100*; T cruzi growth-3: 89; NIH3T3 tox: inconclusive; 3T3 cytotox 2: 104*

Results for O=C(Cc1ccccc1)N1CC[C@H]2[C@H](CO)Nc3ccc(C#Cc4cccc(F)c4)cc3[C@H]21 ?
Pf Dd2 growth: -59; KDM4C inh: -1

Results for COCC#Cc1ccc([C@H]2[C@@H](CO)N3CCCCN(S(=O)(=O)c4ccc(OC)cc4)C[C@@H]23)cc1 ?
Pf Dd2 growth: -46; T cruzi growth-1: inconclusive; KDM4C inh: 0; T cruzi growth-2: 100*; T cruzi growth-3: 42; NIH3T3 tox: 34; 3T3 cytotox 2: 34*

What do the screens show for `CO[C@@H]1CN(C)C(=O)c2ccc(NC(=O)C3CC3)cc2OC[C@H](C)N(Cc2cc(F)ccc2F)C[C@H]1C`?
Pf Dd2 growth: -48; IDH1 mut inh: 0; T cruzi growth-1: 3; KDM4C inh: 0

What do the screens show for `C[C@H](CO)N1C[C@H](C)[C@@H](CN(C)C(=O)Nc2ccccc2)OCCCC[C@H](C)Oc2ccc(NC(=O)Nc3ccc(F)cc3)cc2C1=O`?
Pf Dd2 growth: 17; T cruzi growth-1: 100*; KDM4C inh: 0; T cruzi growth-2: inconclusive; T cruzi growth-3: -22; NIH3T3 tox: -10; 3T3 cytotox 2: 24

How did CCc1csc(N2[C@H](C#N)[C@H](c3ccc(-c4ccc(F)cc4)cc3)[C@H]2CO)n1 do in these assays?
Pf Dd2 growth: -2; T cruzi growth-1: 94; KDM4C inh: -2

Results for COc1ccc(C2C(C(=O)Nc3ccccc3)=C(C)Nc3ncnn32)cc1O (stereo unspecified) ?
IDH1 mut inh: 0

How did CC(C)(O)CCC(=O)C(C)(O)C1C(O)CC2(C)C3CC=C4C(CC(OC5OC(CO)C(O)C(O)C5O)C(O)C4(C)C)C3(C)CCC12C (stereo unspecified) do in these assays?
IDH1 mut inh: 0

How did CC(=O)N(C)C[C@H]1[C@H](c2ccc(-c3ccccc3)cc2)[C@@H](CO)N1C(=O)C1CC1 do in these assays?
Pf Dd2 growth: -7; T cruzi growth-1: inconclusive; KDM4C inh: 2; T cruzi growth-2: 15; T cruzi growth-3: -15; NIH3T3 tox: 7; 3T3 cytotox 2: 13

Results for COc1ccc(NC(=O)C(=O)NCC(=O)Nc2ccc(OC)c(Cl)c2)cc1 ?
IDH1 mut inh: 1

What do the screens show for `CC(C)NC(=O)N(C)C[C@@H]1OCCCC[C@H](C)Oc2ccc(NC(=O)Nc3ccc(C(F)(F)F)cc3)cc2C(=O)N([C@@H](C)CO)C[C@@H]1C`?
Pf Dd2 growth: -47; IDH1 mut inh: 1; T cruzi growth-1: inconclusive; KDM4C inh: -1; T cruzi growth-2: 109*; T cruzi growth-3: 78; NIH3T3 tox: 12; 3T3 cytotox 2: -1

What do the screens show for `O=C(C[C@@H]1C[C@H]2c3cc(NC(=O)Nc4ccccc4F)ccc3O[C@H]2[C@H](CO)O1)NCc1ccc(Oc2ccccc2)cc1`?
Pf Dd2 growth: -19; IDH1 mut inh: 0; T cruzi growth-1: 106*; KDM4C inh: 0; T cruzi growth-2: 92; T cruzi growth-3: 52; NIH3T3 tox: 22; 3T3 cytotox 2: 78*

What do the screens show for `Fc1ccc(-c2ccc(C3[C@@H]4CN(Cc5cccc(F)c5)C[C@H]3N4)cc2)cc1` (stereo partly specified)?
Pf Dd2 growth: -21; KDM4C inh: 2

How did C[C@H]1CN([C@@H](C)CO)S(=O)(=O)c2ccc(/C=C/c3ccccc3)cc2O[C@@H]1CN(C)C(=O)Nc1ccc(F)cc1 do in these assays?
Pf Dd2 growth: -43; IDH1 mut inh: -2; T cruzi growth-1: 127*; KDM4C inh: -2; T cruzi growth-2: 101*; T cruzi growth-3: 93; NIH3T3 tox: 1; 3T3 cytotox 2: 60*

Results for C[C@@H]1CN([C@H](C)CO)S(=O)(=O)c2ccc(-c3cccc(F)c3)cc2O[C@H]1CN(C)S(=O)(=O)c1ccccc1 ?
Pf Dd2 growth: -16; IDH1 mut inh: 1; T cruzi growth-1: inconclusive; KDM4C inh: -2; T cruzi growth-2: 92; T cruzi growth-3: 51; NIH3T3 tox: 65*; 3T3 cytotox 2: 41*

What do the screens show for `CC(C)CC#Cc1ccc2c(c1)O[C@@H](CN(C)CC1CC1)[C@@H](C)CN([C@@H](C)CO)S2(=O)=O`?
Pf Dd2 growth: -50; IDH1 mut inh: -1; T cruzi growth-1: 111*; KDM4C inh: -1; T cruzi growth-2: 110*; T cruzi growth-3: 89; NIH3T3 tox: 21; 3T3 cytotox 2: 103*
